Source: PubChem BioAssay (The Scripps Research Institute Molecular Screening Center)
PAD4 FP inh: human PAD4 inhibitors, primary screen, biochemical, fluorescence polarization, 1536-well format. Protein-arginine deiminase type-4 (Homo sapiens), Q9UM07. AID 485272, 2010. inhibition, % at 6.36 µM. recombinant PAD4, RCA probe fluorescence polarization. 330,000 tested, 0.41% active;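 active = percent inhibition above a cutoff equal to the mean of all tested compounds plus 3 SD, cut at about 15% in these data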;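 note: 0% = PAD4 with RCA probe and DMSO and 100% = probe without PAD4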
Target sequence (Q9UM07 whole entry, looked up): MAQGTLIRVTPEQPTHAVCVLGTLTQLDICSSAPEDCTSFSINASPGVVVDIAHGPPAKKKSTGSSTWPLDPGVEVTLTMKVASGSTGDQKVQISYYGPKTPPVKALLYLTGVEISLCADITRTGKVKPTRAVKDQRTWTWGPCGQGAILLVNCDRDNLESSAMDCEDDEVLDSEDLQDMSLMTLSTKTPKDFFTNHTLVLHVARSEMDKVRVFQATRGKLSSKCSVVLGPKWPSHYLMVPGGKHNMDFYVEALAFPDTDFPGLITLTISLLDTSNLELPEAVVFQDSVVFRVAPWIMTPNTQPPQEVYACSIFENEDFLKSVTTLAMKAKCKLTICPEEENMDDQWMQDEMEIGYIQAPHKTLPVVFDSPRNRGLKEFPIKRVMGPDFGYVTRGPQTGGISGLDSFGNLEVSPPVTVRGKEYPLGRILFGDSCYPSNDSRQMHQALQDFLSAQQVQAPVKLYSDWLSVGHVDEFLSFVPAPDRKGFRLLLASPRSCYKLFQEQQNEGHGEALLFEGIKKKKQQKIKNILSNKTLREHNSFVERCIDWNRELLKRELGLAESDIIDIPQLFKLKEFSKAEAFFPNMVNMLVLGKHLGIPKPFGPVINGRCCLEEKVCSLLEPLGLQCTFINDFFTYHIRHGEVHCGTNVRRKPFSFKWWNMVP
PRMT1 inh: PRMT1 methyltransferase inhibitors, primary screen, biochemical, fluorescence polarization. recombinant PRMT1, activity-based probe fluorescence polarization. inhibition, % at 2.79 µM. 370,000 tested, 1.3% active. AID 652257, 2013;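 active = inhibition above about 21% made by adding two undisclosed values, limit read from the data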
HTRA1 inh: HTRA1 serine protease inhibitors, primary screen, biochemical, fluorescence polarization, HTS; 340,000 tested, 0.5% active; AID 504803, 2011; recombinant HTRA1, FP-rhodamine activity-based probe; inhibition, % at 5.96 µM; in the data active = inhibition above about 36%;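 note: 0% = enzyme with DMSO and 100% = wells lacking enzyme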
TCR CD3 inh: inhibitors of human TCR-CD3 interaction, primary screen, biochemical, fluorescence, TAMRA-labeled TCR probe; T-cell receptor (TCR); AID 651800, 2012; inhibition, % at 9.4 µM; 360,000 tested, 0.37% active; in the data active = inhibition above about 19%;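 note: recombinant mutant TCR 2C K166C tagged with TAMRA read by polarization; 0% = receptor in buffer alone and 100% = receptor with positive control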
mABHD4 FP: ABHD4 inhibitors, primary screen, biochemical, fluorescence polarization, mouse; (Lyso)-N-acylphosphatidylethanolamine lipase (Mus musculus), Q8VD66; purified mABHD4, FP-Rh probe fluorescence polarization; inhibition, % at 8.92 µM; 370,000 tested, 0.54% active;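 active = inhibition exceeding the mean over every tested compound plus 3 SD, cut at about 30% in these data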;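 note: 0% = plate median of compound wells and 100% = S159A mutant with DMSO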
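system = mouse ABHD4 enzyme, wild type | medium = HEPES pH 7.0, NaCl, Pluronic buffer | also added = FP-Rh probe | incubation = Enzyme–compound pre-incubation 45 min, then probe 60 min, both 25 °C | technique = fluorescence polarization, excitation 525 nm, emission 598 nm, BODIPY TMR filters | controls = S159A mutant high control, sample median low control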
SIAE primary: human SIAE inhibitors, primary screen, biochemical, fluorescence polarization, FP-Rh probe, 1536-well HTS; Sialate O-acetylesterase (Homo sapiens), Q9HAT2; SIAE FP-Rh probe binding; inhibition, % at 9.66 µM; 370,000 tested, 0.69% active;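 active = inhibition above a cutoff: mean of compounds within the control limits plus 3 SD of those, cut at about 17% in these data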;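 note: 0% = plate median of compound wells and 100% = probe without SIAE protein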
Active calls of the source: *; nt = no result shown. Sampled rows, rich in hits. Any-hit rate of the full collection: about 2.9%.

SMILES	PAD4 FP inh	PRMT1 inh	HTRA1 inh	TCR CD3 inh	mABHD4 FP	SIAE primary
C=CCn1c(SCC(=O)NCCOC)nc2scc(-c3ccco3)c2c1=O	-0.7	47.3*	3.7	6.6	-2.5	-4.5
Cc1ccc(CN2CCCCC(NC(=O)c3ccc(COc4ccccc4)cc3)C2=O)cc1 (stereo not given)	nt	-1.0	nt	nt	-13.8	-5.6
O=[N+]([O-])c1ccccc1/C=C/C1Nc2cccc3cccc(c23)N1	nt	21.5*	nt	nt	27.0	8.5
CCOC(=O)N1CCN(CCC(=O)c2ccc(OC)cc2)CC1	-3.9	21.4*	2.6	-2.1	-4.4	-6.1
O=S(=O)(Nc1cc2nc3ccccc3nc2n1Cc1ccccc1)c1ccc(Cl)cc1	72.3*	2.2	29.4	-5.0	8.1	30.1*
CC(=O)C1(C(=O)N2CCOCC2)CC(c2ccccc2C(F)(F)F)=NO1 (stereo not given)	nt	1.0	nt	nt	1.0	-6.6
FC(F)(F)c1ccccc1Cc1c(-c2cccc(Cl)c2)nc2ccc(Br)cn12	nt	-0.7	nt	1.9	-8.4	-8.4
CC(C)(C)NC(=O)CCN1CCOCC1	4.0	1.2	2.5	-1.2	-5.3	4.0
O=[N+]([O-])c1ccc(S(=O)(=O)c2ccccc2)nc1	4.4	28.9*	1.0	5.5	1.5	-3.6
CCOC(=O)c1c(SC)n(-c2ccccc2)c(=S)n(-c2ccccc2)c1=O	nt	-2.5	4.1	1.0	-2.8	-0.9
O=C(NNc1nc2ccccc2s1)Nc1ccc(Cl)c(Cl)c1	6.6	22.8*	-11.1	-19.5	11.9	5.0
O=c1cc(O)n(C2CCCCCC2)c(=O)[nH]1	-1.3	24.1*	-3.7	-6.6	10.5	3.2
CN1CCN(C(=O)Cn2c(=O)oc3cc(S(=O)(=O)NCc4ccccc4)ccc32)CC1	-2.4	-0.1	2.3	5.4	-1.1	25.2*
O=C(CSc1nnc(-c2ccc(Cl)cc2)n1-c1ccccc1)Nc1ccc2c(c1)OCCO2	nt	-3.3	nt	nt	1.1	0.1
COc1ccc(-c2cc(-c3nc4ccccn4c3NCc3ccccc3)ccc2OC)cc1	4.7	4.2	-2.1	5.4	17.2	21.0*
COC(=O)[C@]12C[C@H](CC(=O)NCC3CCCCC3)C(=O)N(Cc3ccc(Cl)cc3Cl)C1=C[C@H](C(C)(C)C)O[C@@H]2C	nt	2.6	nt	nt	2.7	4.3
COc1ccc(-n2c(N)c(C(=O)NCc3ccco3)c3nc4ccccc4nc32)cc1	-6.0	8.1	-36.5	7.9	6.1	8.5
Cc1ccc(/C=C/C(=O)NCc2ccccn2)o1	-1.6	21.4*	5.7	3.9	10.5	7.1
CCN(CC)c1ccc(NS(=O)(=O)c2ccc3c(c2)oc(=O)n3C)c(C)c1	-2.2	24.8*	-1.1	-3.9	8.2	4.1
CCCCCc1cccc2[nH]cc(-c3ccccc3)c12	nt	2.9	nt	nt	1.1	2.4
CCC(=O)Nc1c(C#N)c2nc3ccccc3nc2n1-c1ccc(C)cc1	nt	0.1	-7.8	9.8	-1.4	0.1
Cc1cc(Cl)ccc1NC(=O)/N=C1/NC(=O)CS1	nt	0.5	nt	1.5	-1.8	-2.1
O=C(NCCc1ccc(F)cc1)c1cc2ccccn2n1	nt	-8.2	nt	nt	-2.6	2.4
COC(=O)c1cc(C)sc1NC(=O)CSc1ncccn1	1.7	22.2*	-3.3	2.5	-11.9	3.8
CCOc1ccc(NC(=O)CSc2nccn(-c3ccc4c(c3)OCCO4)c2=O)cc1	-4.3	22.3*	-2.5	4.3	5.5	-1.2
SMILES	PAD4 FP inh	PRMT1 inh	HTRA1 inh	TCR CD3 inh	mABHD4 FP	SIAE primary
COC(=O)C(NC(=O)c1ccccc1)=C1C=C(C)OC(C)=C1	-1.1	2.2	3.1	-5.1	0.0	18.4*
CCC1CCc2c(c3ccccc3[nH]c2=O)O1 (stereo not given)	-1.4	0.2	-5.8	3.9	-3.3	0.1
COc1ccccc1C1=NNC(=Nc2cccc(S(=O)(=O)N(C)C)c2)SC1	2.0	22.1*	3.6	5.9	-1.0	-7.0
CC[C@H](NC(=O)[C@@H](Cc1ccccc1)NC(=O)[C@H]1O[C@@H](n2cnc3c(=O)[nH]c(N)nc32)[C@H](O)[C@@H]1O)c1ccccc1	nt	5.2	nt	-3.3	8.2	4.4
COc1cc2c(cc1[N+](=O)[O-])-c1ccccc1C2	nt	-1.8	6.3	1.0	-0.2	-1.1
C[C@H]1COC2=C1C(=O)C(=O)c1c2ccc2c1CCCC2(C)C	-9.9	nt	24.0	nt	nt	nt
O=C(CC1S/C(=N/N=C/c2ccco2)NC1=O)Nc1cccc(Cl)c1Cl (stereo not given)	-5.5	21.6*	2.9	-0.3	-1.6	7.0
N#Cc1c(N)sc2c1CCCCCC2	-3.5	21.2*	8.3	-2.2	8.0	13.9
NC1=[N+](Cc2ccccc2)C[C@H]2C(=C3CCCC[C@H]3n3c(=O)n(-c4ccccc4)c(=O)n32)N1	nt	0.1	nt	nt	2.2	0.2
CC1Oc2cc3oc4c(O)c(O)ccc4c(=O)c3c(O)c2C1(C)C (stereo not given)	-1.8	nt	71.8*	nt	nt	nt
COc1ccc(OC)c(N/C(C)=C/C(=O)c2ccccc2)c1	-6.7	2.8	6.8	4.2	0.5	7.1
CC(=O)Nc1ccc(SCC(=O)Nc2oc(C)c3c(C)n[nH]c(=O)c23)cc1	5.0	27.2*	6.8	1.5	3.4	-2.5
Cc1cc(Cl)cc2sc(=S)[nH]c12	nt	22.1*	1.8	4.0	-1.7	6.1
CCC(C(=O)Nc1ccccc1N1CCCC1)c1ccccc1F (stereo not given)	nt	-0.4	nt	nt	0.8	11.2
CCOC(=O)C1=C(C)N(c2ccc(OC)cc2)C(=O)/C1=C\c1ccc(O)c(OCC)c1	-3.1	31.8*	3.6	-1.9	10.2	11.9
O=C(NNc1cc(Br)c(O)c(Br)c1)c1ccccc1	-1.3	22.9*	23.9	-0.1	28.8	9.5
Cc1ccc(-c2nn(-c3ccccc3)cc2CO)o1	-3.3	24.7*	-10.3	1.3	0.4	-4.6
O=C(NCCc1ccccc1)OCc1cn(Cc2cccc(Cl)c2)nn1	nt	-1.2	nt	nt	0.1	-0.3
COc1cccc(NC(=O)CSc2nc(O)c(C)c(=O)n2-c2ccc(C)cc2)c1	0.5	24.5*	-4.0	-3.6	6.3	-6.6
CCOC(=O)c1c(NC(C)=O)sc2c(O)c(Br)cc(Br)c12	-4.1	10.3	0.2	9.3	36.2*	6.1
COC(=O)C1=C(C)NC(=O)/C1=C\c1cc(C)n(-c2ccc(F)cc2)c1C	-1.0	7.1	2.9	-4.2	2.0	10.9
